Results published in ChEMBL document CHEMBL1123068, “2-Fluoroformycin and 2-aminoformycin. Synthesis and biological activity” (J Med Chem, 1985).

What follows are molecules tested on L1210 (assay: Cytotoxic concentration required to reduce rate of L1210 cell proliferation after 48 hr). Settings: Mus musculus, L1210, 48 h.
Format: functional, cell-based
Outline: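 L1210 cells grown rapidly in suspension culture were exposed to a range of inhibitor concentrations, some tests with the adenosine deaminase inhibitor pentostatin added. The drop in proliferation rate versus untreated controls was found by cell counts at 24 and 48 h after addition, and IC50 was taken from this.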

Compound | IC50 [µM]
Nc1nc(N)c2[nH]nc([C@@H]3O[C@H](CO)[C@@H](O)[C@H]3O)c2n1 | 31
Nc1nc(F)nc2c([C@@H]3O[C@H](CO)[C@@H](O)[C@H]3O)n[nH]c12.OC[C@H]1O[C@@H](n2cnc3c2NC=NC[C@H]3O)C[C@@H]1O | 22
Nc1nc(N)c2[nH]nc([C@@H]3O[C@H](CO)[C@@H](O)[C@H]3O)c2n1.OC[C@H]1O[C@@H](n2cnc3c2NC=NC[C@H]3O)C[C@@H]1O | 5
Nc1nc(F)nc2c([C@@H]3O[C@H](CO)[C@@H](O)[C@H]3O)n[nH]c12 | 12
Nc1ncnc2c([C@@H]3O[C@H](CO)[C@@H](O)[C@H]3O)n[nH]c12.OC[C@H]1O[C@@H](n2cnc3c2NC=NC[C@H]3O)C[C@@H]1O | 0.2
Nc1ncnc2c([C@@H]3O[C@H](CO)[C@@H](O)[C@H]3O)[nH]nc12 [FORMYCIN] | 1
